Measured values of several laboratories.
Target: Aurora kinase C (AURKC, Homo sapiens, UniProt Q9UQB9)
One construct used (Q9UQB9 1-309): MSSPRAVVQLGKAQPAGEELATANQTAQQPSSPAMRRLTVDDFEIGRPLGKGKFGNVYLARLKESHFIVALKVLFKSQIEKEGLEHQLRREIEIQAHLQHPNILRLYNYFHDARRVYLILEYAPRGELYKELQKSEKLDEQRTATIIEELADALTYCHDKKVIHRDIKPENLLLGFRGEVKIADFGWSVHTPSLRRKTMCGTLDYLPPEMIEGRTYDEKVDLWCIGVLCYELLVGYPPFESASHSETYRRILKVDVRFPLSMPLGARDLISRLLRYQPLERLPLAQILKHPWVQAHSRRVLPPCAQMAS

SMILES	effect on	technique	concentration	remaining binding
CN(C)c1ncc(F)c(-c2cnn3ncccc23)n1	binding	–	1 µM	100%
O=C(c1ccc(Nc2ncc(Cl)c(-c3ccc(Cl)s3)n2)cc1)N1CCC(N2CCCC2)CC1	binding	competition with immobilised ligand	1 µM	2.8%
CS(=O)(=O)c1cc(C2(NC(=O)c3cncc4c3cnn4-c3ccc(F)cc3)CC2)ccn1	cell-free assay	competition with immobilised ligand	1 µM	100%
C[C@@H](c1ccc(-n2cnc3c(N)ncnc32)cc1)N1CCc2nn(C)c(Cc3ccccc3)c2C1=O	binding	competition with immobilised ligand	0.1 µM	79%
COc1cnc(Nc2cccc(S(N)(=O)=O)c2)nc1N1CCN(c2ccccc2)C(=O)C1	binding	competition with immobilised ligand	1 µM	97%
O=C(NCC1CCOCC1)c1n[nH]cc1NC(=O)c1c(F)cccc1F	binding	competition with immobilised ligand	1 µM	79%
CC(=O)Nc1c(C(C)=O)c(=O)n(C)c2nc(-c3ccc(Cl)cc3Cl)c(-c3ccc(Cl)cc3)cc12	cell-free assay	competition with immobilised ligand	1 µM	100%
O=C(NCCCN1CCOCC1)c1ccc(Nc2ncc(Cl)c(-c3ccc(Cl)s3)n2)cc1	binding	competition with immobilised ligand	1 µM	5.5%
CNC(=O)Nc1ccc2c(c1)CC[C@@]21OC(=O)N(CC(=O)N(Cc2ccc(F)cc2)[C@@H](C)C(F)(F)F)C1=O	cell-free assay	competition with immobilised ligand	1 µM	100%
C[C@@H]1CCN(c2nccc(-c3cnn4ncccc34)n2)C1	binding	–	1 µM	98%
O=C(Nc1cccnn1)N1CCC(=Cc2cccc(Oc3ccc(C(F)(F)F)cn3)c2)CC1	cell-free assay	competition with immobilised ligand	1 µM	100%
O=C(NCCCN1CCOCC1)c1ccc(Nc2nccc(-c3cc4ccccc4s3)n2)cc1	binding	competition with immobilised ligand	1 µM	32%
N[C@@H]1CCN(c2nccc(-c3cnn4ncccc34)n2)C1	binding	–	1 µM	100%
Nc1ncc2c(n1)-c1c([nH]c3ccc(C#CC4CC4)cc13)CCCC2	binding	competition with immobilised ligand	1 µM	86%
CN(C)c1nccc(-c2cnc3ncccn23)n1	binding	–	1 µM	100%
COc1ccc2c(c1)O[C@H](c1ccc(OC)c(OC)c1)C[C@@H]2NC(=O)C1(c2ccc3c(c2)OC(F)(F)O3)CC1	cell-free assay	competition with immobilised ligand	1 µM	100%
F[C@@H]1CCN(c2nccc(-c3cnn4ncccc34)n2)C1	binding	–	1 µM	100%
COc1ncc2cc3ccccc3nc2c1C#N	cell-free assay	competition with immobilised ligand	5 µM	100%
Cn1nc(C(F)(F)F)cc1-c1cnc(N2CCc3cc(S(=O)(=O)Nc4c(F)cc(Cl)cc4F)cc(N4CCCC4=O)c32)nc1	cell-free assay	competition with immobilised ligand	1 µM	100%
CN(c1nccc(-c2cnn3ncccc23)n1)C1CC1	binding	–	1 µM	100%
O=C(NC[C@@H]1[C@H]2CN(C(=O)OCc3cc(C(F)(F)F)cc(C(F)(F)F)c3)C[C@@H]12)c1ccc2[nH]nnc2c1	cell-free assay	competition with immobilised ligand	1 µM	91%
CN(CCCC(F)(F)F)c1nccc(-c2cnn3ncccc23)n1	binding	–	1 µM	100%
